This sample holds only a part of the variants without activity. Bounds are passed on as bounds.

The record followed here is the RNAGym collection of RNA variant scans (doi:10.1126/science.aae0568).

B1: tRNA (parent)
chain: GUUCCGUUGGCGUAAUGGUAACGCGUCUCCCUCCUAAGGAGAAGACUGCGGGUUCGAGUCCCGUACGGAACG

Variants of B1 are the subject of the data set. As to the kind of experiment: yeast fitness relative to wild type (ratio to wild type); higher = fitter; tRNA-Arg(CCU), competitive growth, 37 C, YPD. The essentials: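 A pool of Saccharomyces cerevisiae strains, each with a tRNA-Arg(CCU) gene variant at the native genomic locus, was competed in YPD at 37°C for 24 hours across six parallel replicates. The variants had been chemically synthesised at a 3% per-site mutation rate over 69 sites, and gene amplicons before and after competition were read by 100-nucleotide paired-end sequencing. Darwinian fitness relative to wild type rested on changes in genotype frequencies. Genotypes required ≥ 100 starting reads, and estimates < 0.5 were set to 0.5.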
With GUUCCGUUGGCGUAAUGGUAACGCGUCUCCCUCCUAAGGAGAAGACUGCGGGUUCGAGUCGCGUACGGAGCG [C61G A70G], the yeast fitness turned out to be 0.685. GUUCCGUUGGCGUAAUGGUAACGCGUCUCCCUCCUAAGGAGAAGACUGCGGGUUCGAGUACCGUAUGGAACG [C60A C66U]: the yeast fitness turned out to be 0.608. Next, GUUCCGUUGGCGUAAUGGUAACGCGUCUCCCUCCUAAGGAGAAGACUGCGGGUUCGAGUACCGUAGGGAACG [C60A C66G]: 0.773. Next, GUUCCGUUGGCGUAAUGGUAACGCGUCUCCCUCCUAAGGAGAAGACUGCGGGUUCGAGUCGGGUACGGACCG [C61G C62G A70C]: 0.512; GUUCCGUUGGCGUAAUGGUAACGCGUCUCCCUCCUAAGGAGAAGACUGCGGGUUCGAGAGCCGUACGGAACG [U59A C60G]: 0.655. Next, GUUCCGUUGGCGUAAUGGUAACGCGUCUCCCUCCUAAGGAGAAGACUGCGGGUUCGAGUCACGUACAGAACG [C61A G67A]: 0.582; GUUCCGUUGGCGUAAUGGUAACGCGUCUCCCUCCUAAGGAGAAGACUGCGGGUUCGAGUUGCGUACAGAACG [C60U C61G G67A]: ≤ 0.5. Take GUUCCGUUGGCGUAAUGGUAACGCGUCUCCCUCCUAAGGAGAAGACUGCGGGUUCGAGUACCGUACGGCACG [C60A A69C]: the yeast fitness is 0.752.

As for GUUCCGUUGGCGUAAUGGUAACGCGUCUCCCUCCUAAGGAGAAGACUGCGGGUUCGAGUACCGUACGGUACG [C60A A69U], the yeast fitness is 0.746. For the variant GUUCCGUUGGCGUAAUGGUAACGCGUCUCCCUCCUAAGGAGAAGACUGCGGGUUCGAGCUCCGUACGGAACG [U59C C60U], the yeast fitness turned out to be 0.704. Next, GUUCCGUUGGCGUAAUGGUAACGCGUCUCCCUCCUAAGGAGAAGACUGCGGGUUCGAGGCCCGUACAGAACG [U59G G67A]: 0.796. Under GUUCCGUUGGCGUAAUGGUAACGCGUCUCCCUCCUAAGGAGAAGACUGCGGGUUCGAGUUCCGUAUGGAACG [C60U C66U] stands 0.711; under GUUCCGUUGGCGUAAUGGUAACGCGUCUCCCUCCUAAGGAGAAGACUGCGGGUUCGAUUCCCGUAAGGACCG [G58U C66A A70C], 0.665; under GUUCCGUUGGCGUAAUGGUAACGCGUCUCCCUCCUAAGGAGAAGACUGCGGGUUCGACUCCCCUACGGAACG [G58C G63C], 0.702.

On to GUUCCGUUGGCGUAAUGGUAACGCGUCUCCCUCCUAAGGAGAAGACUGCGGGUUCGAGCCCUGUACGGAACG [U59C C62U], for which the yeast fitness amounted to 0.814.

As for GUUCCGUUGGCGUAAUGGUAACGCGUCUCCCUCCUAAGGAGAAGACUGCGGGUUCGAGUCAUGUACGGAACG [C61A C62U], the yeast fitness turned out to be 0.795. Under GUUCCGUUGGCGUAAUGGUAACGCGUCUCCCUCCUAAGGAGAAGACUGCGGGUUCGAGUCAAGUACGGAACG [C61A C62A] stands 0.603; under GUUCCGUUGGCGUAAUGGUAACGCGUCUCCCUCCUAAGGAGAAGACUGCGGGUUCGAGUAACAUACGGAACG [C60A C61A G63A], 0.605; under GUUCCGUUGGCGUAAUGGUAACGCGUCUCCCUCCUAAGGAGAAGACUGCGGGUUCGAGACCCGUACAGAACG [U59A G67A], 0.799. In the case of GUUCCGUUGGCGUAAUGGUAACGCGUCUCCCUCCUAAGGAGAAGACUGCGGGUUCGAGACCUGUACGGAACG [U59A C62U], the yeast fitness stood at 0.922. Take GUUCCGUUGGCGUAAUGGUAACGCGUCUCCCUCCUAAGGAGAAGACUGCGGGUUCGAGUACCGUACGGAGCG [C60A A70G]: the yeast fitness worked out at 0.531.

Regarding GUUCCGUUGGCGUAAUGGUAACGCGUCUCCCUCCUAAGGAGAAGACUGCGGGUUCGAGUACCGUACGGACCG [C60A A70C], the yeast fitness turned out to be 0.621. Regarding GUUCCGUUGGCGUAAUGGUAACGCGUCUCCCUCCUAAGGAGAAGACUGCGGGUUCGAGCCCCGUACGGACCG [U59C A70C], the yeast fitness worked out at 0.897. Next, GUUCCGUUGGCGUAAUGGUAACGCGUCUCCCUCCUAAGGAGAAGACUGCGGGUUCGAGCCCCGUACGGAUCG [U59C A70U]: 1.01; GUUCCGUUGGCGUAAUGGUAACGCGUCUCCCUCCUAAGGAGAAGACUGCGGGUUCGAGUGCCGUACGGUACG [C60G A69U]: 0.655; GUUCCGUUGGCGUAAUGGUAACGCGUCUCCCUCCUAAGGAGAAGACUGCGGGUUCGAGUACCGUAUGCAACG [C60A C66U G68C]: ≤ 0.5. As to GUUCCGUUGGCGUAAUGGUAACGCGUCUCCCUCCUAAGGAGAAGACUGCGGGUUCGAGUCACCUACGGAACG [C61A G63C], the yeast fitness is 0.618.

Turning to GUUCCGUUGGCGUAAUGGUAACGCGUCUCCCUCCUAAGGAGAAGACUGCGGGUUCGACCCCCGUACGGUACG [G58C U59C A69U], the yeast fitness worked out at 0.679. Next, GUUCCGUUGGCGUAAUGGUAACGCGUCUCCCUCCUAAGGAGAAGACUGCGGGUUCGAGUUCCGUACGGAGCG [C60U A70G]: 0.786; GUUCCGUUGGCGUAAUGGUAACGCGUCUCCCUCCUAAGGAGAAGACUGCGGGUUCGAGUGCCGUAAGGAACG [C60G C66A]: 0.541; GUUCCGUUGGCGUAAUGGUAACGCGUCUCCCUCCUAAGGAGAAGACUGCGGGUUCGAGUGCCGUAUGGAACG [C60G C66U]: 0.599.

Turning to GUUCCGUUGGCGUAAUGGUAACGCGUCUCCCUCCUAAGGAGAAGACUGCGGGUUCGAGACCCGUACGGUACG [U59A A69U], the yeast fitness stood at 0.817. Under GUUCCGUUGGCGUAAUGGUAACGCGUCUCCCUCCUAAGGAGAAGACUGCGGGUUCGAGCCCCGUACGGUACG [U59C A69U] stands 1.02. Turning to GUUCCGUUGGCGUAAUGGUAACGCGUCUCCCUCCUAAGGAGAAGACUGCGGGUUCGAGUCGCGUCCGGAACG [C61G A65C], the yeast fitness was 0.658.

For the variant GUUCCGUUGGCGUAAUGGUAACGCGUCUCCCUCCUAAGGAGAAGACUGCGGGUUCGAGUCGCGUGCGGAACG [C61G A65G], the yeast fitness worked out at 0.713. Next, GUUCCGUUGGCGUAAUGGUAACGCGUCUCCCUCCUAAGGAGAAGACUGCGGGUUCGAGUACCGCACGGAACG [C60A U64C]: 0.718; GUUCCGUUGGCGUAAUGGUAACGCGUCUCCCUCCUAAGGAGAAGACUGCGGGUUCGAGUCGAGUACGGAACG [C61G C62A]: 0.503.

As for GUUCCGUUGGCGUAAUGGUAACGCGUCUCCCUCCUAAGGAGAAGACUGCGGGUUCGAGUCGGGUACGGAACG [C61G C62G], the yeast fitness amounted to 0.741.
